Experimental data reported in ChEMBL document CHEMBL5712071, “BET bromodomain protein inhibition is a therapeutic option for medulloblastoma” (Oncotarget, 2013).
The source made the active and inactive calls. No cut-off for these calls is given here.

Assays:
D283 Med = assay: Anti-proliferative activity against human D283 cells assessed as reduction in cell viability incubated for 96 hrs by MTT assay; format: functional, cell-based
How it was run: (§1)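 Cells seeded in triplicate at 2 × 10^3 per well and allowed to adhere for 24h. JQ1 was given as serial dilutions in full medium, 1nM-6µM, from a 10 mM DMSO stock. Viability was read by MTT at each time point and IC50 derived from dose-response curves. Culture media were RPMI 1640/10% FCS for HD-MB3 (plus 1% NEAA), ONS-76, Daoy and UW-228, and EMEM/10% FCS for D-283 and D-341.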

HD-MB03 = assay: Anti-proliferative activity against human HD-MB03 cells assessed as reduction in cell viability incubated for 120 hrs by MTT assay; format: functional, cell-based; details: HD-MB03, 120 h; how it was run: as §1
UW228 = assay: Anti-proliferative activity against human UW228 cells assessed as reduction in cell viability incubated for 72 hrs by MTT assay; format: functional, cell-based; details: UW228, 72 h; how it was run: as §1
Daoy = assay: Induction of apoptosis in human Daoy cells assessed as increase in population of cells in sub-G1 phase at 500 nM incubated for 72 hrs by ELISA; format: functional, cell-based
[1] = target: Bromodomain-containing protein 4 (Homo sapiens) (UniProt O60885); details: HD-MB03, dose 500.0 nM, time 72.0 hrs

Cc1sc2c(c1C)C(c1ccc(Cl)cc1)=N[C@@H](CC(=O)OC(C)(C)C)c1nnc(C)n1-2
IC50 (D283 Med): 256 nM | IC50 (HD-MB03): 153 nM | IC50 (UW228): > 1000 nM | Activity (Daoy): Active | inhibition [1]: 10%
